This is an account of results in ChEMBL document CHEMBL4138050, “Discovery of selective cystathionine β-synthase inhibitors by high-throughput screening with a fluorescent thiol probe” (Medchemcomm, 2017).

The target in series [1] is T1, Cystathionine beta-synthase (Homo sapiens) (UniProt P35520).
T1 sequence (whole entry): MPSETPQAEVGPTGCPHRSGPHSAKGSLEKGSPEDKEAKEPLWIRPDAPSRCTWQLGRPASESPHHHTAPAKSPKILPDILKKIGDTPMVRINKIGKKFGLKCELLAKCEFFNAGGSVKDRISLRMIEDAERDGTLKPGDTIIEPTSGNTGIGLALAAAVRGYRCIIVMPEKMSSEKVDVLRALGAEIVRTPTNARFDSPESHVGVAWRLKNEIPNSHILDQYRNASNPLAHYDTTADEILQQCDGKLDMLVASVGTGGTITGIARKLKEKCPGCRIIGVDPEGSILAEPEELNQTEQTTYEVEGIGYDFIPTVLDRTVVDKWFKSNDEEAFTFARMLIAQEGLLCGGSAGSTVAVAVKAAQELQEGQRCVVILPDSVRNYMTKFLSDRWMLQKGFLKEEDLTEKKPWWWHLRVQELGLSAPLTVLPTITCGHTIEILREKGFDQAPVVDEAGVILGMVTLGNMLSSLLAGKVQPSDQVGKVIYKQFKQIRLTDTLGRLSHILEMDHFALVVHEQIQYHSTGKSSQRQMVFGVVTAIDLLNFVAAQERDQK
Put plainly: Reversible inhibition of full-length GST-fused human CBS using cysteine/homocysteine as substrate assessed as decrease in H2S production at 100 uM preincubated for 1 hr followed by ultrafiltration for 5 times.

Series [2] deals with T2, Cystathionine beta-synthase (Homo sapiens, UniProt P35520).
T2 sequence (P35520 whole entry): T1 sequence (whole entry)
Kind of series: Inhibition of full-length GST-fused human CBS using cysteine/homocysteine as substrate assessed as decrease in H2S production preincubated for 3 mins in presence of homocysteine and lead nitrate followed by cysteine addition. In short, it runs like this:
(§1)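 The H2S-producing activity of the purified human enzyme was measured with cysteine and homocysteine as substrates in 50 mM HEPES, pH 7.4, with 0.4 mM lead nitrate (lead sulfide read-out).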

In series [3] the target is T3, Cystathionine gamma-lyase (Homo sapiens, UniProt P32929). Kind of series: Inhibition of N-terminal His-tagged CSE extracted from human HepG2 cells expressed in Escherichia coli BL21 (DE3) using cysteine as substrate assessed as decrease in H2S production preincubated for 3 mins in presence of lead nitrate followed by cysteine addition. An outline of the steps: as §1

The test system of another series is HT-29. Kind of series: Antiproliferative activity against human HT-29 cells assessed as decrease in cell viability after 24 hrs by CCK8 assay. Particulars: HT-29, 24 h. Format: functional, cell-based. An outline of the steps:
(§2)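 Viability of HT29 colon cancer cells and of NCM356 normal colon mucosal epithelial cells was measured across a concentration range and expressed relative to the control group. IC50 was taken from the dose–response curve. For HT29, values are means ± SD with n = 6.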

For another series, the species on record is Homo sapiens. Kind of series: Selectivity ratio of IC50 for N-terminal His-tagged CSE extracted from human HepG2 cells expressed in Escherichia coli BL21 (DE3) using cysteine as substrate assessed as decrease in H2S production to IC50 for full-length GST-fused human CBS using cysteine/homocysteine as substrate assessed as decrease in H2S production.
The target of series [4] is T2, Cystathionine beta-synthase. Kind of series: Inhibition of full-length GST-fused human CBS using methylcysteine as substrate measured for 10 mins by CPM probe-based fluorescence assay. In short, it runs like this:
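Enzyme source: full-length wild-type hCBS, 2 μg per reaction. Substrate: 10 mM methylcysteine. Buffer: 50 mM HEPES, pH 7.4, with 15 μM CPM thiol probe. Read-out: CH3SH release, followed as fluorescence at 460 nm (excitation 400 nm) over 600 s. Screening positive control: 100 μM AOAA. Secondary screen: compounds at 50 μM.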

Series [5] concerns the target T3, Cystathionine gamma-lyase. Kind of series: Inhibition of N-terminal His-tagged CSE extracted from human HepG2 cells expressed in Escherichia coli BL21 (DE3) using methylcysteine as substrate measured for 10 mins by CPM probe-based fluorescence assay. In short, it runs like this: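 Methanethiol release by purified human CSE was monitored continuously with 10 mM methylcysteine as substrate in 50 mM HEPES, pH 7.4. Thiol was trapped by the CPM fluorescent probe and read at 460 nm (excitation 400 nm). IC50 was taken from the dose–response curve.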

Series [6] in a line: Antiproliferative activity against human NCM356 cells assessed as decrease in cell viability after 24 hrs by CCK8 assay. Format: cell-based. In short, it runs like this:
as §2

Series [7] in a line: Selectivity index, ratio of IC50 for human NCM356 cells to IC50 for human HT-29 cells. Particulars: NCM356 cells versus HT-29 cells. It is filed as toxicity.

Activity calls are given as the source filed them. No cut-off for these calls is given here.

T3 sequence (P32929 whole entry): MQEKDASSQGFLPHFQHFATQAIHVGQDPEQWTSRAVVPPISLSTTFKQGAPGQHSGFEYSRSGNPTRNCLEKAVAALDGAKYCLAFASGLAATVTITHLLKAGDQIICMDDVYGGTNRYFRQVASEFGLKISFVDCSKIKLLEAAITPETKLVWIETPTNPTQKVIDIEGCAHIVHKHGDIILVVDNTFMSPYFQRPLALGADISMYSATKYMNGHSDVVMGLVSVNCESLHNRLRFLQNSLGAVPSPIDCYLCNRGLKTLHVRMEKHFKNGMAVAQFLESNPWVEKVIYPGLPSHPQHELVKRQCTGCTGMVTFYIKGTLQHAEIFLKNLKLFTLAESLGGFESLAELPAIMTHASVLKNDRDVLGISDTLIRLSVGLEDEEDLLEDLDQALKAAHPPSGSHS

As to `Oc1ccc(-c2oc3cc(O)cc4c3c2-c2cc(O)cc3c2[C@H](c2cc(O)cc5c2[C@@H]4[C@H](c2ccc(O)cc2)O5)[C@@H](c2ccc(O)cc2)O3)cc1`, the inhibition result in [1] and in series [3] was “Active” in each case. Moreover, in series [2], the IC50 was 5.9 µM.
As for `C[C@@H]1O[C@@H](Oc2c(-c3ccc(O)cc3)oc3cc(O)cc(O)c3c2=O)[C@H](OC(=O)/C=C\c2ccc(O)cc2)[C@H](O)[C@H]1OC(=O)/C=C\c1ccc(O)cc1`, the values for the half-inhibitory concentration (IC50) (in the series with HT-29; in series [2]; in [3]) were 1.5 to 13.5 µM, 6.2 µM and more than 400 µM, respectively. In addition, the inhibition result in [1] was “Active”.
As to `O=C(CCCCCCCCc1ccccc1)c1c(O)cc(O)cc1O`, the inhibition entry in series [1] was “Active”. In addition, the concentration for half-maximal inhibition (IC50) in series [2] was determined as 8.1 µM. Also, in the series filed under Homo sapiens, the Ratio IC50 is more than 10.
With `Oc1cc(O)cc(CCC/C=C\CCCCCCCCCc2cc(O)cc(O)c2)c1`, in series [1], the inhibition result is “Active”. The IC50 in series [2] was 7.4 µM. In addition, the Ratio IC50 in the series listed under Homo sapiens is more than 10.
Turning to `NOCC(=O)O` [CARBOXYMETHOXYLAMINE], the IC50 in the series with HT-29 came to 140 µM; in [4], 1 µM; in series [2], 4 µM; in series [5] it was 0.57 µM; in [3], 4 µM; in series [6] it was 800 µM.
In the case of `O=c1cc(-c2ccc(O)cc2)oc2c(-c3c(O)cc(O)c4c(=O)cc(-c5ccc(O)cc5)oc34)c(O)cc(O)c12` [CUPRESSUFLAVONE], the IC50 with HT-29 is not below 50 µM; in [2] it was 11.5 µM; in series [3] it was more than 400 µM. Besides, in series [1], the inhibition result is “Active”.
Turning to `Cc1cc(O)c2c(=O)c3c(O)cc(O)c4c5c(O)cc(O)c6c(=O)c7c(O)cc(C)c8c1c2c(c34)c(c78)c65` [HYPERICIN], the inhibition result in series [1] was “Active”. Further, in series [2], the concentration for half-maximal inhibition (IC50) is 3.1 µM. Further, in the series listed under Homo sapiens, the Ratio IC50 was more than 10.
As to `O=c1c(O)c(-c2cc(O)c(O)c(O)c2)oc2cc(O)cc(O)c12` [MYRICETIN], the inhibition result in [1] and in series [3] was “Active” throughout. Further, the 50% inhibitory concentration (IC50) in series [2] was found to be 18.8 µM.
`COc1ccc(-c2cc(=O)c3c(O)cc(O)c(-c4cc(-c5cc(=O)c6c(O)cc(O)cc6o5)ccc4O)c3o2)cc1` [PODOCARPUSFLAVONE A]: the IC50 in the series with HT-29 is 7.9 µM; in [2] it was 8.9 µM; in [3] it was more than 400 µM; in [6], 36 µM. Further, in series [1], the inhibition entry was “Active”. The selectivity ratio in series [7] stood at 5.
`COc1ccc([C@H]2Oc3cc(O)cc(O)c3C(=O)[C@@H]2[C@H]2C(=O)c3c(O)cc(O)cc3O[C@@H]2c2ccc(O)cc2)cc1` [SIKOKIANIN C]: the half-inhibitory concentration (IC50) with HT-29 is 1.5 µM; in [2], 9.2 µM; in [3] it was more than 400 µM; in series [6], 19 µM. Further, the inhibition entry in series [1] is “Active”. Further, the selectivity ratio in [7] worked out at 10.
